The target of assay [1] is ATP-dependent translocase ABCB1 (Homo sapiens, UniProt P08183). The experiment in a line: Compound was tested for inhibition of daunomycin efflux in the resistant human T-lymphoblast cell line CEM vcr1000. In kind it is functional, cell-based, CCRF-CEM.
Assay [2] deals with L5178Y. In words: Compound was tested for inhibition of rhodamine 123 efflux in mdr 1 transfectant L5178Y VMDRI C.06 mouse lymphoma cells. The assay is classed as functional, cell-based. Put shortly:
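Cells at 1 × 10⁶/mL in RPMI1640 preloaded with rhodamine 123 (final 0.2 μg/mL, 0.53 μmol/L) for 15 min at 37 °C, then resuspended in 37 °C medium with modulator (eight concentrations, 1:2.5 serial dilution, 3 nM–500 μM). Aliquots taken at 0, 30, 60, 90, 120 s into ice-cold verapamil stop solution. Read by flow cytometry, 5000 events. Vmax/Km from exponential fit, parental-line diffusion subtracted. EC50 from dose–response, mean of ≥5 experiments.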

ATP-dependent translocase ABCB1, sequence (P08183 whole entry): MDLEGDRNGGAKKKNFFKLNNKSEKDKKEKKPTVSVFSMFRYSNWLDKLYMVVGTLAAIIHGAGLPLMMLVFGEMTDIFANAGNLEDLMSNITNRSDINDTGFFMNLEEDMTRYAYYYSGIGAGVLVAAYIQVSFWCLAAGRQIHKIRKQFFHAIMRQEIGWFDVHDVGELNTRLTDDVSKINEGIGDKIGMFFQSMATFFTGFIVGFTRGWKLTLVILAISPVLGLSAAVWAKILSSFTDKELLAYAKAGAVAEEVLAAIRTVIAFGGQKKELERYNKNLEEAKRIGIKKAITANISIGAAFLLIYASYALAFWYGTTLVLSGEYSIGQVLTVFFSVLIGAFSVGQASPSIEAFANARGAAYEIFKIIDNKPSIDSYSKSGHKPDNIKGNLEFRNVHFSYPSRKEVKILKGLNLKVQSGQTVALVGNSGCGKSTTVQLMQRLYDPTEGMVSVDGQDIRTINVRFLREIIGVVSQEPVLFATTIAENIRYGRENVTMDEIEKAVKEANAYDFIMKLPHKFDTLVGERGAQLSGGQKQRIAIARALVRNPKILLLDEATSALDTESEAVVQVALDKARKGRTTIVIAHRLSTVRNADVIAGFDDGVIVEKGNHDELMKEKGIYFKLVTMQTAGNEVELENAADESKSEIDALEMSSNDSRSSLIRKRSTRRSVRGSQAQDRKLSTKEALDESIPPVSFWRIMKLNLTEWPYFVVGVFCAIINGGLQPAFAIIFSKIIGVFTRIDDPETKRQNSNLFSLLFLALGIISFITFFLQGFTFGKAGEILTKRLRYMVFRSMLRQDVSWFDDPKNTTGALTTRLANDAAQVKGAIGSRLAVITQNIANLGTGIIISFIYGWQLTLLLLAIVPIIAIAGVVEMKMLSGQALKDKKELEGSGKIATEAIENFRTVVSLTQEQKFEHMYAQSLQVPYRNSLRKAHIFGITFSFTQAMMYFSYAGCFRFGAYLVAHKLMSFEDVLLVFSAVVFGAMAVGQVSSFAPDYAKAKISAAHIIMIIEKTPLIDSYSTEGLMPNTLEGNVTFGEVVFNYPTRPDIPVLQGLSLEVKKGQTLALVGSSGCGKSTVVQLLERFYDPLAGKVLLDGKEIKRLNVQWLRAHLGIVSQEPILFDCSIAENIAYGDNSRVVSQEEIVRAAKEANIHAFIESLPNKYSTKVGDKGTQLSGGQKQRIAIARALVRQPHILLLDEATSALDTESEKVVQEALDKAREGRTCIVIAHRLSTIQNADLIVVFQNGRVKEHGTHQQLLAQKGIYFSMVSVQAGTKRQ

For orientation: EC50 means the concentration needed to bring the measured effect to its halfway point. On to `CCCNCC(O)Cn1c(C)c(C(=O)c2ccccc2)c(=O)n1-c1ccccc1` (centres undefined), for which the EC50 in assay [1] turned out to be 28.2 µM; in assay [2], 64.5 µM.

`CCCNc1c(C(=O)CCc2ccccc2)c(C)nn1-c1ccccc1` came in with an EC50 in assay [1] of 8.38 µM.

Regarding `CCCCNCC(O)Cn1c(C)c(C(=O)CCc2ccccc2)c(=O)n1-c1ccccc1` (centres undefined), the EC50 in assay [1] came to 2.69 µM; in assay [2] it was 4.02 µM.

Turning to `Cc1c(C(=O)c2ccccc2)c(=O)n(-c2ccccc2)n1CC(O)CNC(C)C` (centres undefined), the EC50 in assay [1] was determined as 83.2 µM; in assay [2], 226 µM.

Regarding `Cc1c(C(=O)c2cccs2)c(=O)n(-c2ccccc2)n1CC(O)CNC(C)C` (centres undefined), the EC50 in assay [1] amounted to 123 µM; in assay [2], 648 µM.

As to `Cc1c(C(=O)c2ccccc2)c(=O)n(C)n1CC(O)CN(C(C)C)C(C)C` (centres undefined), a half-maximal effect in assay [1] (EC50) was put at 24.1 µM.

On to `Cc1c(C(=O)c2ccccc2)c(=O)n(-c2ccccc2)n1CC(O)CN(C(C)C)C(C)C` (centres undefined), for which the EC50 in assay [1] amounted to 12.6 µM; in assay [2], 21.9 µM.

As to `Cc1ccccc1N1CCN(CC(O)Cn2c(C)c(C(=O)CCc3ccccc3)c(=O)n2-c2ccccc2)CC1` (centres undefined), the EC50 in assay [1] stood at 0.21 µM.

As for `Cc1nn(C)c(OCC(O)CN(C(C)C)C(C)C)c1C(=O)c1ccccc1` (centres undefined), in assay [1], the EC50 came to 1.21 µM.

In the case of `CCC/N=C(\CCc1ccccc1)c1c(C)[nH]n(-c2ccccc2)c1=O`, the EC50 in assay [1] stood at 3.79 µM.

As for `CCC/N=C(\c1ccccc1)c1c(C)[nH]n(C)c1=O`, in assay [1], a half-maximal response (EC50) required 273 µM.

In assay [1], `CC1=NN(c2ccccc2)C(=O)/C1=C(/c1ccccc1)N1CCN(c2ccccc2C)CC1` had an EC50 of 0.68 µM.

Consider `Cc1ccccc1N1CCN(CC(O)Cn2c(C)c(C(=O)c3ccccc3)c(=O)n2-c2ccccc2)CC1` (centres undefined), for which the results for the EC50 in assay [1] and in assay [2] were 0.89 µM and 2.43 µM, respectively.

On to `Cc1c(C(=O)c2cccs2)c(=O)n(-c2ccccc2)n1CC(O)CNC(C)(C)C` (centres undefined), for which the figures for the EC50 in assay [1] and in assay [2] were 72.4 µM and 94.7 µM, respectively.

For the compound `CCCNCC(O)Cn1c(C)c(C(=O)c2cccs2)c(=O)n1-c1ccccc1` (centres undefined), the EC50 in assay [1] was found to be 72.4 µM; in assay [2] it was 174 µM.

For `Cc1c(C(=O)CCc2ccccc2)c(=O)n(-c2ccccc2)n1CC(O)CNC(C)C` (centres undefined), the EC50 amounted to 11.8 µM in assay [1] and 34.2 µM in assay [2].

As to `Cc1c(C(=O)c2ccccc2)c(=O)n(-c2ccccc2)n1CC(O)CNC(C)(C)C` (centres undefined), the EC50 in assay [1] was 81.3 µM; in assay [2] it was 168 µM.

Turning to `Cc1nn(-c2ccccc2)c(OCC(O)CN(C(C)C)C(C)C)c1C(=O)c1ccccc1` (centres undefined), the EC50 stood at 1.06 µM in assay [1] and 2.22 µM in assay [2].

Turning to `CCCNCC(O)Cn1c(C)c(C(=O)CCc2ccccc2)c(=O)n1-c1ccccc1` (centres undefined), the EC50 in assay [1] came out at 6.31 µM; in assay [2] it was 15.2 µM.

`CCCNc1c(C(=O)c2ccccc2)c(C)nn1-c1ccccc1`: the EC50 in assay [1] was found to be 11 µM.

On to `Cc1c(C(=O)CCc2ccccc2)c(=O)n(-c2ccccc2)n1CC(O)CNC(C)(C)C` (centres undefined), for which the EC50 in assay [1] stood at 7.76 µM; in assay [2], 17.8 µM.

These data come from ChEMBL document CHEMBL1131135, “Substituted 4-acylpyrazoles and 4-acylpyrazolones: synthesis and multidrug resistance-modulating activity” (J Med Chem, 1998).
